This note sets out measurements from ChEMBL document CHEMBL1151165, “Characterization of the preferred stereochemistry for the neuropharmacologic actions of antillatoxin” (J Nat Prod, 2004).

Series [1] can be described thus: Cytotoxicity against mouse Neuro2a cells. The format is cell-based, N2a. The conditions noted are these: read-out: LD50 (the source's name).
The nature of series [2]: Increase in cytoplasmic calcium influx in Sprague-Dawley rat CGN cells by FLIPR. The format is cell-based. Put shortly: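 Cytoplasmic Ca2+ in cerebellar granule cells was followed by fluo-3 fluorescence, with basal fluorescence (about 4000 units) subtracted. The response is the integrated fluorescence area under the curve, plotted against compound concentration.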
For the next series, the system named is Carassius auratus. Briefly: Ichthyotoxicity against Carassius auratus. The conditions noted are these: in vivo. It counts as organism-based.
The nature of series [3]: Increase in extracellular acidification rate in Sprague-Dawley rat CGN cells by cytosensor microphysiometer. The format is cell-based. The method, boiled down:
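Cerebellar granule neurons were cultured on porous polycarbonate membranes, and extracellular acidification rate was monitored by microphysiometry over a range of concentrations. Peak acidification rate is expressed as percent of basal proton efflux. Two separate experiments, each in duplicate, mean ± SEM.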

A short description of series [4]: Cytotoxicity in Sprague-Dawley rat CGN cells assessed as LDH release after 2 hrs. It counts as cell-based. The method, boiled down: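 Rat cerebellar granule cells, 11-13 days in culture, exposed 2 h to the compound across a concentration range. LDH efflux into the culture medium was measured, and pEC50 was taken from concentration-response curves. Two separate experiments, each in triplicate, mean ± SEM.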

A short description of series [5]: Cytotoxicity in Sprague-Dawley rat CGN cells assessed as LDH release at 100 nM after 2 hrs in presence of 1 uM tetrodotoxin. The format is cell-based. The settings on record: 0.1 µM.
Series [6] can be described thus: Increase in extracellular acidification rate in Sprague-Dawley rat CGN cells at 100 nM by cytosensor microphysiometer. The conditions noted are these: 0.1 µM. The format is cell-based.
Series [7] can be described thus: Cytotoxicity in Sprague-Dawley rat CGN cells assessed as LDH release after 2 hrs in presence of 1 uM tetrodotoxin. It counts as cell-based.

For the compound `C=C1CC(=O)N[C@@H](C)C(=O)N(C)[C@@H](C(C)C)C(=O)NCC(=O)O[C@H](/C(C)=C/C(C)=C/C(C)(C)C)[C@H]1C`, the CC50 in series [1] came to 10 µM. The Activity entry in series [2] is “Dose-dependent effect and tde”.

In the case of `C=C1CC(=O)N[C@@H](C)C(=O)N(C)[C@@H](C(C)C)C(=O)NCC(=O)O[C@@H](/C(C)=C/C(C)=C/C(C)(C)C)[C@H]1C`, the CC50 in series [1] amounted to 5 µM. In addition, the Activity entry in series [2] was “Dose-dependent effect and tde”.

In the case of `C=C1CC(=O)N[C@@H](C)C(=O)N(C)[C@@H](C(C)C)C(=O)NCC(=O)O[C@H](/C(C)=C/C(C)=C/C(C)(C)C)[C@@H]1C`, the Activity result in the series with Carassius auratus is “Non-toxic”; in series [3], 5 µM; in series [2], “Dose-dependent effect and tde”. Further, the CC50 in series [1] came to 10 µM. Further, in series [4] (read-out: EC50), the EC50 turned out to be 8.1 µM.

As for `C=C1CC(=O)N[C@@H](C)C(=O)N(C)[C@@H](C(C)C)C(=O)NCC(=O)O[C@@H](/C(C)=C/C(C)=C/C(C)(C)C)[C@@H]1C` [ANTILLATOXIN], the Activity in the series on Carassius auratus is 0.1 µM; in series [3], 0.041 µM; in series [5], “Non-toxic”; in series [6] it was 300%; in series [2] it was “Dose-dependent effect and tde”; in series [7], “Non-toxic”. Further, the CC50 in series [1] stood at 0.18 µM. For the same compound, the figures for the EC50 in series [4] (read-out: EC50) and in series [4] (read-out: pEC50 (converted)) were 0.042 µM and 0.0457 µM, respectively.
